Screening data from PubChem.
TDP2 inh – blocks human TDP2 phosphodiesterase activity; actives 0.34% (n = 370,000); recombinant TDP2, T5PNP hydrolysis, p-nitrophenol absorbance 415 nm; inhibition, % at 12.8 µM; O95551;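 active means inhibition above the mean of all tested compounds plus 3 SD, set per campaign, cut at about 25% in these data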;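 further: 0% = DMSO with enzyme and 100% = buffer with substrate but no TDP2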
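Test system: Human TDP2 enzyme | Reagent: 5 mM T5PNP | Compound dosing: 12.8 µM single point, 1% DMSO | Incubation: Enzyme reaction with compound for 2 h at 37 °C | Technique: p-Nitrophenol epi absorbance | Read-out: % inhibition relative to enzyme-containing and enzyme-free wells | Benchmarks: High control without enzyme, low control DMSO plus TDP2 | Replicates: Singlicate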
PAFAH2 FP inh – inhibitors of human PAFAH2. actives 0.99% (n = 340,000). AID 492956. inhibition, % at 3.39 µM. recombinant PAFAH2, FP-rhodamine activity probe, fluorescence polarization;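 active means inhibition above the mean over all tested compounds plus 3 SD, cut at about 30% in these data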;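 further: inhibitors block probe labeling of enzyme so polarization drops; 0% = enzyme with DMSO and 100% = wells lacking PAFAH2 protein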
PAFAH1B3 FP inh – inhibitors of human PAFAH1B3; inhibition, % at 3.39 µM; actives 0.28% (n = 340,000); recombinant PAFAH1B3, FP-rhodamine probe, fluorescence polarization;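 active means inhibition above the screen-wide average of all tested compounds plus 3 SD, cut at about 25% in these data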;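 further: 0% = enzyme with DMSO only and 100% = wells lacking PAFAH1B3 protein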
Target sequence (Q15102 whole entry, looked up): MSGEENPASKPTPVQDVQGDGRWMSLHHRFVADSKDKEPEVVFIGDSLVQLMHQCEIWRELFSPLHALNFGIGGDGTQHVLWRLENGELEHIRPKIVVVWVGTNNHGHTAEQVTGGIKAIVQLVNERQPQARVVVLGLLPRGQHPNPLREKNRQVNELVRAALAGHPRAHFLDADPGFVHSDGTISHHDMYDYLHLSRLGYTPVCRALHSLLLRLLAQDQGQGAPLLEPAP
PAFAH1B2 FP inh – PAFAH1B2 (human) inhibition. P68402. recombinant PAFAH1B2, FP-rhodamine activity probe, fluorescence polarization. inhibition, % at 3.39 µM. actives 1.2% (n = 340,000);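 active means inhibition above the mean of all tested compounds plus 3 SD, cut at about 24% in these data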;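 further: 0% = enzyme with DMSO and 100% = wells lacking PAFAH1B2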
Target sequence (P68402 whole entry, looked up): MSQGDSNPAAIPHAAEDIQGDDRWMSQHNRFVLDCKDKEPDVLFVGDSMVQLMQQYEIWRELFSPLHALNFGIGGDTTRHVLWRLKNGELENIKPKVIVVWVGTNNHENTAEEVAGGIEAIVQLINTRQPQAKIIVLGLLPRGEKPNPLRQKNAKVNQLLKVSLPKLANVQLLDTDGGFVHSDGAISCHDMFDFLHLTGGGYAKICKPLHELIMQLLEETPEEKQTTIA
Apaf1 inhib – human Apaf-1 inhibition; reconstituted apoptosome caspase-3 activity, DEVD-Rh110 fluorescence; actives 0.71% (n = 330,000); O14727; inhibition, % at 20 µM; active means inhibition of at least 40% at 20 µM;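 further: plate controls were DMSO wells for no effect and DEVD-CHO caspase inhibitor wells for full effect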
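Material: reconstituted apoptosome with Apaf-1, cytochrome c, caspase-9, procaspase-3, dATP / Buffer or medium: pH 7.5 Hepes buffer with CHAPS, BSA, DTT / Also added: cytochrome c with DEVD-Rh110 / Schedule: compound with Apaf-1, dATP, procaspase-3 30 min, then 50 min reaction, room temperature / Technique: rhodamine 110 fluorescence at Ex 480/Em 540 nm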
TDP2 confirm – human TDP2 inhibition, confirmation; AID 743263; recombinant human TDP2, absorbance read-out; actives 22% (n = 1,100); inhibition, % at 12.8 µM; shares compounds with TDP2 inh; in the data active means inhibition above about 25%;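 further: 0% = vehicle with enzyme and 100% = no enzyme buffer only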
* = called active by the depositor. A selection: hits, their analogues and other compounds. The true share with any hit is near 2.3%.

How did C#CCN1C(C(=O)OC)CN(CCCCCC)CCS1(=O)=O (stereo unspecified) do in these assays?
TDP2 inh: 8

What do the screens show for `CC(C)[C@@H]1CC[C@@H](C)C[C@H]1OC[B-](F)(F)F`?
TDP2 inh: -9

Results for CC1OC2CC(=O)OC2C2=C1C(=O)c1c(O)cccc1C2=O (stereo unspecified) ?
TDP2 inh: 42*; TDP2 confirm: 44*

How did N#Cc1ccc(NC(=O)OC2CCC23CCC(c2ccccc2)CC3)cc1 (stereo unspecified) do in these assays?
TDP2 inh: 2

Results for CCOC(=O)[C@]12CCCCC/C=C\1N(Cc1ccc(OC)cc1)C(=O)[C@H]2CC(=O)NCc1cccc(C(F)(F)F)c1 ?
TDP2 inh: -14

What do the screens show for `Cc1ccc(CN2CCSCC2)cc1`?
TDP2 inh: 26*; PAFAH2 FP inh: 0; PAFAH1B3 FP inh: -3; PAFAH1B2 FP inh: 0; Apaf1 inhib: -20; TDP2 confirm: 8

What do the screens show for `COc1ccc(CC(=O)OC(C)C(=O)NCc2ccc3c(c2)OCO3)cc1OC` (stereo unspecified)?
TDP2 inh: 44*; PAFAH2 FP inh: -2; PAFAH1B3 FP inh: -1; PAFAH1B2 FP inh: 0; Apaf1 inhib: -1; TDP2 confirm: 3

Results for COc1ccc(CCNC(=O)COC(=O)/C=C/c2cccs2)cc1 ?
TDP2 inh: 5; PAFAH2 FP inh: 23; PAFAH1B3 FP inh: 5; PAFAH1B2 FP inh: -4; Apaf1 inhib: -3

How did Cc1c(N)cc(N)cc1C(=O)O do in these assays?
TDP2 inh: 31*; PAFAH2 FP inh: 2; PAFAH1B3 FP inh: 3; PAFAH1B2 FP inh: 3; Apaf1 inhib: -11; TDP2 confirm: 6

Results for C=CCN(C)CC#Cc1ccccc1C ?
TDP2 inh: 2

How did CS(=O)(=O)c1nc(S(=O)(=O)c2ccc(Cl)cc2)c(NCCCN2CCOCC2)s1 do in these assays?
TDP2 inh: 27*; PAFAH2 FP inh: -1; PAFAH1B3 FP inh: -1; PAFAH1B2 FP inh: -5; Apaf1 inhib: -4; TDP2 confirm: 1

How did Cc1ccc(OC(=O)N(C)C[C@H]2OCc3cn(nn3)CCCC(=O)N([C@@H](C)CO)C[C@@H]2C)cc1 do in these assays?
TDP2 inh: -3

Results for O=[N+]([O-])c1cccc(C(=Nc2cccc(Cl)c2)NO)c1 ?
TDP2 inh: -3; PAFAH2 FP inh: 2; PAFAH1B3 FP inh: 10; PAFAH1B2 FP inh: 5; Apaf1 inhib: 15

How did COc1ccc(C(=O)NC(C)C2CC3CCC2C3)cc1 (stereo unspecified) do in these assays?
TDP2 inh: -3; PAFAH2 FP inh: 3; PAFAH1B3 FP inh: 7; PAFAH1B2 FP inh: 16; Apaf1 inhib: -1

What do the screens show for `COc1ccc(CNC(=O)COC(=O)CC2CC3CCC2C3)cc1OC` (stereo unspecified)?
TDP2 inh: -7; PAFAH2 FP inh: -2; PAFAH1B3 FP inh: 14; PAFAH1B2 FP inh: 4; Apaf1 inhib: -3

What do the screens show for `COC(=O)[C@]12C[C@H](CC(=O)N3CCOCC3)C(=O)N(Cc3cccc4ccccc34)C1=C[C@H](C1CCCC1)O[C@@H]2C`?
TDP2 inh: -1

Results for COc1ccc(NC(=O)CSc2nnc(-c3n[nH]c4c3CCC4)n2N)cc1OC ?
TDP2 inh: -2

How did N#CCCn1cc(C(=O)N2CCOCC2)c(-c2ccc3c(c2)OCCO3)n1 do in these assays?
TDP2 inh: 25*; PAFAH2 FP inh: 8; PAFAH1B3 FP inh: -4; PAFAH1B2 FP inh: 0; Apaf1 inhib: -8; TDP2 confirm: -9

How did C[n+]1c(-c2ccccc2)cc2c(=Cc3ccc([N+](=O)[O-])cc3)c3ccccc3n21 do in these assays?
TDP2 inh: 37*; PAFAH2 FP inh: 81*; PAFAH1B3 FP inh: 39*; PAFAH1B2 FP inh: 6; TDP2 confirm: 46*

How did CC(=O)Nc1ccc(CN2CCCN(C)CC2)cc1 do in these assays?
TDP2 inh: 27*; PAFAH2 FP inh: -3; PAFAH1B3 FP inh: -5; PAFAH1B2 FP inh: 3; Apaf1 inhib: -14; TDP2 confirm: -2

What do the screens show for `COc1ccc(CCNC(=O)c2cnn(-c3ccc(C)c(C)c3)c2NC(=O)c2ccco2)cc1OC`?
TDP2 inh: 6; PAFAH2 FP inh: 8; PAFAH1B3 FP inh: 2; PAFAH1B2 FP inh: -3; Apaf1 inhib: -10

What do the screens show for `Clc1ccccc1N=Nc1ccccn1`?
TDP2 inh: 42*; PAFAH2 FP inh: 12; PAFAH1B3 FP inh: 19; PAFAH1B2 FP inh: 12; TDP2 confirm: 27*

What do the screens show for `CCOC(=O)c1cc2c(ccn2C)n1Cc1ccccc1C`?
TDP2 inh: 26*; PAFAH2 FP inh: 1; PAFAH1B3 FP inh: 0; PAFAH1B2 FP inh: 0; Apaf1 inhib: -4; TDP2 confirm: -15

What do the screens show for `O=C(COC(=O)c1ccc([N+](=O)[O-])cc1)NCCC1=CCCCC1`?
TDP2 inh: 7; PAFAH2 FP inh: 11; PAFAH1B3 FP inh: 9; PAFAH1B2 FP inh: 8; Apaf1 inhib: -2

What do the screens show for `COc1ccc(/C=C/C(=O)NC2CCN(Cc3ccccc3)CC2)cc1OC`?
TDP2 inh: 28*; PAFAH2 FP inh: -15; PAFAH1B3 FP inh: 2; PAFAH1B2 FP inh: -4; Apaf1 inhib: 7; TDP2 confirm: -8

Results for COc1ccc(CCNC(=O)C2CCN(S(=O)(=O)c3ccc(Cl)cc3)CC2)cc1OC ?
TDP2 inh: 5; PAFAH2 FP inh: -1; PAFAH1B3 FP inh: 9; PAFAH1B2 FP inh: 9; Apaf1 inhib: -4

How did Cc1nnc(N2C(=O)C(=O)/C(=C(/O)c3ccc4c(c3)CC(C)O4)C2c2ccccc2F)s1 (stereo unspecified) do in these assays?
TDP2 inh: 37*; PAFAH2 FP inh: 10; PAFAH1B3 FP inh: 8; PAFAH1B2 FP inh: 7; Apaf1 inhib: -1; TDP2 confirm: -5

Results for N/C(=N\N=C\c1ccc(Br)o1)c1nonc1N ?
TDP2 inh: 30*; PAFAH2 FP inh: 5; PAFAH1B3 FP inh: -2; PAFAH1B2 FP inh: -6; Apaf1 inhib: 4; TDP2 confirm: -1

How did CCN1Cc2nnn(Cc3ccccc3)c2-c2cc(F)ccc2S1(=O)=O do in these assays?
TDP2 inh: 4

Results for COc1ccc(C2C(C#N)=C(N)Oc3c2c(-c2ccccc2)nn3-c2ccccc2)c(OC)c1OC (stereo unspecified) ?
TDP2 inh: 68*; PAFAH2 FP inh: 3; PAFAH1B3 FP inh: 6; PAFAH1B2 FP inh: 0; Apaf1 inhib: 25; TDP2 confirm: 7

Results for COCCNC(=O)/C(C#N)=C/c1cccs1 ?
TDP2 inh: 5; PAFAH2 FP inh: -2; PAFAH1B3 FP inh: -1; PAFAH1B2 FP inh: 6; Apaf1 inhib: -11
